Laboratory results published in ChEMBL document CHEMBL1150310, “Development of novel water-soluble photocleavable protective group and its application for design of photoresponsive paclitaxel prodrugs” (Bioorg Med Chem, 2008).
In brackets after ≈: the same amount, converted by molar mass.

Tests used:
Format in all cases: physicochemical
[1] = Stability in phosphate-buffered saline at pH 7.4 at 4 degC after 1 month; conditions: buffer, pH 7.4, 730.5 h
[2] = Stability in solid state at -20 degC after 4 months; conditions: 2922 h
[3] = Solubility in water at 15 degC; conditions: in the assay text read “25 degC” for “15 degC”
In short: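 The filtrate of the aqueous preparation was analysed by RP-HPLC. Water solubility was quantified against a calibration curve built from standard solutions of known prodrug amounts.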

[4] = Photostability in phosphate-buffered saline assessed as paclitaxel release at pH 7.4 after 4 mins of irradiation with UV laser of 355 nm, 10 Hzm 5 mJ irradiation; conditions: buffer, pH 7.4, 4 min
In short: (§1)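 The conversion profile was measured in 10 mM PBS (pH 7.4) under pulsed UV laser irradiation (355 nm, 10 Hz, 5 mJ). The released isotaxel then undergoes spontaneous O–N intramolecular acyl migration to give paclitaxel.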

[5] = Photostability in phosphate-buffered saline assessed as paclitaxel release at pH 7.4 after 4 mins of irradiation with UV light of 365 nm, 6W irradiation; conditions: buffer, pH 7.4, 4 min
In short: (§2)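 Prodrug, coumarin or parent drug, as a 2 mM DMSO stock, was diluted 3:297 into 10 mM PBS (pH 7.4). It was irradiated at room temperature with a 365 nm, 6 W UV lamp, and conversion was followed by HPLC.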

[6] = Photostability in phosphate-buffered saline assessed as paclitaxel release at pH 7.4 after irradiation with UV laser of 355 nm, 10 Hzm 5 mJ irradiation; conditions: buffer; in short: as §1
[7] = Photostability in phosphate-buffered saline assessed as 7-[Bis-[2-[[2-(dimethylamino)ethyl]amino]-2-oxoethyl]amino]-4-(hydroxymethyl) coumarin hydrochloride release at pH 7.4 after 1 hr of irradiation with UV light of 365 nm, 6W irradiation; conditions: buffer, pH 7.4, 1 h; in short: as §2

Row | SMILES | Stability [1] | Stability [2] | solubility [3] [µg/mL] | Activity [4] [%] | Activity [5] [%] | t1/2 [6] [min] | Activity [7] [%]
1 | CC(=O)O[C@H]1C(=O)[C@@]2(C)[C@H]([C@H](OC(=O)c3ccccc3)[C@]3(O)C[C@H](OC(=O)[C@H](OC(=O)c4ccccc4)[C@@H](NC(=O)OCc4cc(=O)oc5cc(N(CC(=O)NCCN(C)C)CC(=O)NCCN(C)C)ccc45)c4ccccc4)C(C)=C1C3(C)C)[C@]1(OC(C)=O)CO[C@@H]1C[C@@H]2O.Cl | Stable | Stable | > 100000 | 24 | 69 | 15.1 | 11
2 | CC(=O)O[C@H]1C(=O)[C@@]2(C)[C@H]([C@H](OC(=O)c3ccccc3)[C@]3(O)C[C@H](OC(=O)[C@H](OC(=O)c4ccccc4)[C@@H](N)c4ccccc4)C(C)=C1C3(C)C)[C@]1(OC(C)=O)CO[C@@H]1C[C@@H]2O [ISOTAXEL] | – | – | 450 (≈ 527 µM) | – | – | – | –
